Results from different studies.
Observed: metabolic stability
Species: human
Sample: liver microsomes

| Structure (SMILES) | setting | microsomal CLint |
| --- | --- | --- |
| O=C(O)C1CCN(c2nc(-c3ccccn3)nc3ccccc23)C1 (centres unmarked) |  | 9 µL/min/mg |
| O=c1[nH]c(=S)n(Cc2ccc(Cl)cc2CNCC(F)(F)F)c2cc[nH]c12 |  | 8.2 µL/min/mg |
| COc1cc2[nH]c(C)c(-c3cccc(CO)c3)c(=O)c2cc1Cl | 1 µM | < 7 µL/min/mg |
| O=C(Nc1ccc2c(c1)B(O)OC2)Nc1ccc(F)c(C(F)(F)F)c1 |  | 13 µL/min/mg |
| CCOCCOc1ccnc2ccc(-c3ccc(S(=O)(=O)N4CCOCC4)cc3)cc12 |  | > 300 µL/min/mg |
| CCn1ncc2c(N3CCC(c4ccccn4)C3)nc(-c3ccccn3)nc21 (centres unmarked) |  | < 1 µL/min/mg |
| Cc1cc(Nc2ccc(C(F)(F)F)cc2)n2nc(C(C)(F)F)nc2n1 | 1 µM, pH 7.4 | < 6 µL/min/mg |
| Fc1ccc(Nc2c(-c3ncccc3F)nc3ccccn23)cc1 | 3 µM, pH 7.4 | 86 µL/min/mg |
| CCOc1ccc2ccc(=O)oc2c1 | 1 µM, pH 7.4 | 146 µL/min/mg |
| COc1cc2[nH]c(C)c(-c3ccc(F)cc3)c(=O)c2cc1Cl | 1 µM | 31 µL/min/mg |
| C[C@@H](C(=O)NC1Cc2ccccc2C1)c1ccccc1 | 1 µM, 1 h | 105 µL/min/mg |
| Fc1ccc(Nc2c(-c3cc(Cl)ccn3)nc3ccccn23)cc1 | 3 µM, pH 7.4 | 160 µL/min/mg |
| COc1cc2[nH]c(C)c(-c3ccc(C)cc3)c(=O)c2cc1Cl | 1 µM | 21 µL/min/mg |
| Fc1ccc(Nc2c(-c3cccc(F)n3)nc3ccccn23)cc1 | 3 µM, pH 7.4 | 130 µL/min/mg |
| Cc1cc(Nc2ccc(S(F)(F)(F)(F)F)cc2)n2nc(C(F)(F)F)nc2n1 | 1 µM, pH 7.4 | < 6 µL/min/mg |
| CN(c1ccc(F)cc1)c1c(-c2ccc(F)cn2)nc2ccccn12 | 3 µM, pH 7.4 | 220 µL/min/mg |
| CCN(CC)CCNC(=O)c1c(C)[nH]c(/C=C2\C(=O)Nc3ccc(F)cc32)c1C | 1 µM, pH 7.4 | 19 µL/min/mg |
| Cn1cc(-c2nc(N3CCC(c4ccccn4)C3)c3ccccc3n2)cn1 (centres unmarked) |  | 118 µL/min/mg |
| COc1cc2[nH]c(C)c(-c3ccc(C(C)C)cc3)c(=O)c2cc1Cl | 1 µM | 34 µL/min/mg |
| N#CC1CCN(c2nc(-c3ccccn3)nc3ccccc23)CC1 |  | 45 µL/min/mg |
| O=S(=O)(c1ccc(-c2ccc3nccc(Nc4cnccn4)c3c2)cc1)N1CCOCC1 |  | 115 µL/min/mg |
| O=C(N[C@H](Cc1ccccc1)C(=O)Nc1ccccc1N1CCS(=O)(=O)CC1)c1ccccc1F | 2 µM, 40 min, pH 7.4 | 1110 µL/min/mg |
| Clc1cccc(-c2c(-c3ccccn3)nc3n2CCC3)c1 | 3 µM, pH 7.4 | 140 µL/min/mg |
| c1ccc(-c2nc(N3CCCC(c4ccccn4)C3)c3ccccc3n2)nc1 (centres unmarked) |  | 113 µL/min/mg |

| Structure (SMILES) | setting | microsomal CLint |
| --- | --- | --- |
| COc1cc2[nH]c(C)c(-c3ccc(OC(C)C)cc3)c(=O)c2cc1Cl | 1 µM | 8 µL/min/mg |
| Fc1ccc(Nc2c(-c3ccccn3)nc3ccccn23)c(F)c1 | 3 µM, pH 7.4 | 96 µL/min/mg |
| Cc1cc(Nc2ccc(S(F)(F)(F)(F)F)cc2)n2ccnc2n1 |  | 7.1 µL/min/mg |
| CCOC(=O)c1c(-c2cccc(Cl)c2)[nH]c2cc(OC)c(F)cc2c1=O | 19.8 µM, pH 7.4 | < 4 µL/min/mg |
| CN(C)C(=N)N=C(N)N |  | 1.5 µL/min/mg |
| c1ccc(-c2nc(N3CCc4cccnc4C3)c3ccccc3n2)nc1 |  | 64 µL/min/mg |
| Cc1cc(NC(=O)Nc2ccc3c(c2)OC(F)(F)O3)cc(C(F)(F)F)n1 |  | < 7 µL/min/mg |
| COc1cc2[nH]c(C)c(-c3ccoc3)c(=O)c2cc1Cl | 1 µM | 93 µL/min/mg |
| CCc1nnc(Nc2ccnc3ccc(-c4ccc(S(=O)(=O)N5CCOCC5)cc4)cc23)s1 |  | 59.3 µL/min/mg |
| Cc1cccc(CNc2nc(-c3ccccn3)nc3ccccc23)n1 |  | 63 µL/min/mg |
| CC(C)(C)[Si](C)(C)OCCCN(c1ccc(F)cc1)c1c(-c2ccccn2)nc2ccccn12 | 3 µM, pH 7.4 | > 300 µL/min/mg |
| COc1ccc(Nc2ccnc3ccc(-c4ccc(S(=O)(=O)N5CCOCC5)cc4)cc23)cc1C |  | 131 µL/min/mg |
| Cc1cc(Nc2ccc(S(F)(F)(F)(F)F)cc2)n2nc(C(C)(F)F)nc2n1 | 1 µM, pH 7.4 | < 6 µL/min/mg |
| COc1cccc(-c2nc3ccccn3c2Nc2ccc(F)cc2)n1 | 3 µM, pH 7.4 | 137 µL/min/mg |
| COc1cc2[nH]c(C)c(-c3c(C)noc3C)c(=O)c2cc1Cl | 1 µM | < 7 µL/min/mg |
| Cc1noc(C)c1Nc1ccnc2ccc(-c3ccc(S(=O)(=O)N4CCOCC4)cc3)cc12 |  | 78.2 µL/min/mg |
| C[C@H](C(=O)N[C@@H]1COc2ccccc2[C@H]1S(C)(=O)=O)c1ccc(F)cc1 | 1 µM | 2 µL/min/mg |
| Cc1cc(Nc2ccnc3ccc(-c4ccc(S(=O)(=O)N5CCOCC5)cc4)cc23)on1 |  | 69.8 µL/min/mg |
| CCn1cnc2c(N3CCC(c4ccccn4)C3)nc(-c3ccccn3)nc21 (centres unmarked) |  | 42 µL/min/mg |
| Cc1cnnc(Nc2ccnc3ccc(-c4ccc(S(=O)(=O)N5CCOCC5)cc4)cc23)c1 |  | 126 µL/min/mg |
| COc1cc2[nH]c(C)c(-c3ccc(N4CCN(C)CC4)nc3)c(=O)c2cc1Cl | 1 µM | 34 µL/min/mg |
| CCn1nccc1Nc1ccnc2ccc(-c3ccc(S(=O)(=O)N4CCOCC4)cc3)cc12 |  | 134 µL/min/mg |
| COc1ccc(CNc2c(CO)cnc3c(C4CC4)cc(C#N)cc23)cc1Cl |  | 80 µL/min/mg |
